The source made the active and inactive calls. No cut-off for these calls is given here.
Tests used:
[1] = AUC (0 to t) in male Sprague-Dawley rat at 0.5 mg/kg, iv measured for 36 hrs by LC-MS/MS analysis; format: ADME, organism-based; design: time 36 hrs, dose 0.5 mg/kg; conditions: in vivo
Procedure, shortened: (§1)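 Sprague-Dawley rats (200–220 g), three per sex per route, were dosed at 0.5 mg/kg IV or 5 mg/kg PO in DMSO/Tween-80/water (1:5:94). Heparinized blood was drawn from 5 min to 36 h after IV dosing and from 1 h to 36 h after oral dosing. Plasma was deproteinized with methanol (2% HCl) plus carbamazepine internal standard, measured by LC-MS/MS, and reported as mean ± SD.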

[2] = AUC (0 to t) in female Sprague-Dawley rat at 0.5 mg/kg, iv measured for 36 hrs by LC-MS/MS analysis; format: ADME, organism-based; design: dose 0.5 mg/kg, time 36 hrs; conditions: in vivo; procedure, shortened: as §1
[3] = Cmax in male Sprague-Dawley rat at 0.5 mg/kg, iv measured for 36 hrs by LC-MS/MS analysis; format: ADME, organism-based; design: route intravenous, dose 0.5 mg/kg, time 36 hrs; conditions: in vivo
[4] = Cmax in female Sprague-Dawley rat at 0.5 mg/kg, iv measured for 36 hrs by LC-MS/MS analysis; format: ADME, organism-based; design: route intravenous, time 36 hrs, dose 0.5 mg/kg; conditions: in vivo
[5] = Cmax in female Sprague-Dawley rat at 5 mg/kg, po measured for 36 hrs by LC-MS/MS analysis; format: ADME, organism-based; design: route oral, time 36 hrs, dose 5 mg/kg; conditions: in vivo
[6] = Tmax in male Sprague-Dawley rat at 5 mg/kg, po measured for 36 hrs by LC-MS/MS analysis; format: ADME, organism-based; conditions: in vivo
Procedure, shortened: (§2)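 Sprague-Dawley rats (200–220 g), three males and three females per route group. Dosed 5 mg/kg orally or 0.5 mg/kg IV as a solution in DMSO/T-80/H2O (1:5:94 by volume). Heparinized blood was drawn from 5 min to 36 h after IV and 1–36 h after oral dosing. Plasma was protein-precipitated with methanol (2% HCl) plus carbamazepine internal standard and assayed by LC-MS/MS. Parameters were taken from concentration-time data; n = 3 per sex, mean ± SD.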

[7] = Half life in male Sprague-Dawley rat at 5 mg/kg, po measured for 36 hrs by LC-MS/MS analysis; format: ADME, organism-based; conditions: in vivo
[8] = Clearance in male Sprague-Dawley rat at 0.5 mg/kg, iv measured for 36 hrs by LC-MS/MS analysis; format: ADME, organism-based; conditions: in vivo
[9] = Volume of distribution at steady state in male Sprague-Dawley rat at 0.5 mg/kg, iv measured for 36 hrs by LC-MS/MS analysis; format: ADME, organism-based; conditions: in vivo, read-out: Vdss; procedure, shortened: as §2
[10] = target: T1, Nuclear receptor subfamily 4immunitygroup A member 1 (Homo sapiens, UniProt P22736); test: Modulation of Myc-Nur77 (unknown origin) transfected in human HEK293T cells assessed as induction of Myc-Nur77 mitochondrial targeting by measuring increase in Myc-Nur77 accumulation in mitochondria at 0.5 uM measured after 2 hrs by western blot analysis; conditions: filed as modulator
Procedure, shortened: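 HEK293T cells transfected with Myc-Nur77 were exposed to 0.5 μM compound for 2 h. Cells were homogenised in sucrose Buffer D; 500 g then 5000 g spins gave a mitochondrial pellet. Whole-cell and mitochondrial fractions were western blotted for Myc-Nur77, with PARP and Tom20 as fraction-purity markers.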

[11] = target: T1, Nuclear receptor subfamily 4immunitygroup A member 1; test: Modulation of Myc-Nur77 (unknown origin) transfected in human HEK293T cells co-transfected with Flag-tagged Bcl2 assessed as interaction of Nur77 with Bcl2 at 0.5 uM measured after 1 to 3 hrs by co-immunoprecipitation assay; format: cell-based; conditions: filed as modulator, time 1-3 hrs
Procedure, shortened: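 HEK293T cells cotransfected with Flag-Bcl-2 and Myc-Nur77 were treated with or without 0.5 μM compound over the indicated times. They were lysed in Triton X-100 buffer with protease inhibitors; 5% of lysate was kept as input. Lysate was immunoprecipitated with anti-Flag at 4 °C for 12 h, then protein A-Sepharose for 3 h, washed three times in PBS and western blotted.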

HCT-116 = test: Induction of apoptosis in human HCT-116 cells assessed as PARP cleavage at 0.5 uM measured after 6 hrs by western blot assay relative to Di(1H-indol-3-yl)(4-(trifluoromethyl)phenyl)methylium methanesulfonate; format: functional
Procedure, shortened: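 HCT116 cells grown in RPMI-1640 with 10% FBS, exposed to 0.5 μM compound for 6 h. Lysates run on SDS-PAGE and blotted for PARP and cleaved PARP (primary antibodies 1:1000, ECL detection). The cleaved-PARP/PARP band intensity ratio was expressed relative to the reference compound set to 1. Mean ± SD, n = 3.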

SW-620 = test: Induction of apoptosis in human SW-620 cells assessed as viable cells at 0.5 uM measured after 6 hrs by Annexin V-FITC/PI staining based flow cytometry method (reference value: 98.37%); format: functional; conditions: read-out: Activity
Procedure, shortened: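 Cells seeded at 1×10^6 per well and treated with 0.5 µM for 6 h. Floating and adherent cells pooled, stained with Annexin V-FITC for 10 min and propidium iodide for 5 min, then analysed immediately by flow cytometry in FITC and PC5.5 channels. Mean ± SD, n = 3.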

MEF = test: Induction of apoptosis in mouse MEF cells lacking Nur77 assessed as PARP cleavage at 0.5 uM measured after 6 hrs by western blot assay; format: functional, cell-based
Procedure, shortened: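 Wild-type, Nur77−/− or Bcl-2−/− mouse embryonic fibroblasts grown in DMEM with 10% FBS and treated with 0.5 µM for 6 h. PARP cleavage detected by western blot, primary antibodies at 1:1000, ECL.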

Mus musculus = test: Antitumour activity against FVB/N mammary tumor MMTV-PyMT mouse model assessed as inhibition of tumour growth at 3 mg/kg, po administered daily for 14 days; format: functional, organism-based; conditions: time 14.0 day
Procedure, shortened: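 Female MMTV-PyMT transgenic mice (FVB/N background), 12 weeks old, randomized n = 6 per group; daily oral gavage 3 mg/kg for 14 days. Dosing solution: DMSO stock diluted in normal saline with 5.0% (V/V) Tween-80 to 3 mg/mL. Tumours weighed at end; mean ± SD, Student's t-test versus untreated controls.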

[12] = Cmax in male/female Sprague-Dawley rat at 0.5 mg/kg, iv measured for 36 hrs by LC-MS/MS analysis; format: ADME, organism-based; design: route intravenous, dose 0.5 mg/kg, time 36 hrs; conditions: both, in vivo
[13] = Half life in male/female Sprague-Dawley rat at 0.5 mg/kg, iv measured for 36 hrs by LC-MS/MS analysis; format: ADME, organism-based; conditions: both, in vivo
[14] = Clearance in male/female Sprague-Dawley rat at 0.5 mg/kg, iv measured for 36 hrs by LC-MS/MS analysis; format: ADME, organism-based; conditions: both, in vivo
[15] = MRT(0 to t) in male/female Sprague-Dawley rat at 5 mg/kg, po measured for 36 hrs by LC-MS/MS analysis; format: ADME, organism-based; conditions: both, in vivo
Procedure, shortened: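 Sprague-Dawley rats (200–220 g), four per route group (2 male, 2 female), given 0.5 mg/kg IV or 5 mg/kg orally in DMSO/T-80/H2O (1:5:94). Heparinized blood was sampled at 5 min–36 h after IV and at 0.5, 1, 3, 4, 6, 8, 10, 12, 24 and 36 h after oral dosing. Plasma was methanol (2% HCl)-precipitated with carbamazepine internal standard and quantified by LC-MS/MS. Parameters reported as mean ± SD.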

[16] = Selectivity index, ratio of IC50 for human MCF-10A cells to IC50 for human MDA-MB-231 cells; format: toxicity; conditions: MCF-10A cells versus MDA-MB-231 cells, read-out: Ratio IC50
[17] = Selectivity index, ratio of IC50 for human NCM460 cells to IC50 for human SW-620 cells

T1 sequence (P22736 whole entry): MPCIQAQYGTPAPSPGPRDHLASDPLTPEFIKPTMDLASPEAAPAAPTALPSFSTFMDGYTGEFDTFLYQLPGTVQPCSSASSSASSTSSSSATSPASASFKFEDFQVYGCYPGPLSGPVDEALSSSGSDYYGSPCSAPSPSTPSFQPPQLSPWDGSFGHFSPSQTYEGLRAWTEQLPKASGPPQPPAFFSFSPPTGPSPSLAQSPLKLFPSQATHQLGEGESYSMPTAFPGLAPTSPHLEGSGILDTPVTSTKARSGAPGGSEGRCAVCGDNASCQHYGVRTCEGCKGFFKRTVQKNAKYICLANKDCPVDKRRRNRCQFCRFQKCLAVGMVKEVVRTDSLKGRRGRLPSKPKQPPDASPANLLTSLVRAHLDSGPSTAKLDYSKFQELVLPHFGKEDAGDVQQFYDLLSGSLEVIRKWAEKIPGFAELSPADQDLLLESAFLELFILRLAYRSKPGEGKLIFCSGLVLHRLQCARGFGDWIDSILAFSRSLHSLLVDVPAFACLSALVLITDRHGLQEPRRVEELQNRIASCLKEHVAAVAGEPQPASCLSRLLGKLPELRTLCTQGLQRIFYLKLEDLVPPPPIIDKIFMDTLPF

Q: Which AUC(0-t) at 36 h [1] does the source give for `CS(=O)(=O)[O-].FC(F)(F)c1ccc([C+](c2c[nH]c3ccccc23)c2c[nH]c3ccccc23)cc1` here?
A: 1120 ng·h/mL

Q: And the AUC(0-t) at 36 h [2]?
A: 1730 ng·h/mL

Q: What about the Cmax [3] of the same compound?
A: 880 ng/mL

Q: What about the Cmax [4] of the same compound?
A: 1640 ng/mL

Q: What about the Cmax [5] of the same compound?
A: 203 ng/mL

Q: And the Tmax [6]?
A: 5.33 h

Q: What about the half-life [7] of the same compound?
A: 5.28 h

Q: And the clearance [8]?
A: 7.5 mL/min/kg

Q: And the Vd [9]?
A: 2.56 L/kg

Q: For `CS(=O)(=O)[O-].Cn1cc([C+](c2ccc(C(F)(F)F)cc2)c2c[nH]c3ccccc23)c2ccccc21`, which Activity [10] is on record?
A: Active

Q: And the Activity [11]?
A: Active

Q: And the “fold change (FC)” value (HCT-116)?
A: 13.54

Q: And the viability at 0.5 µM (SW-620)?
A: 7.08%

Q: What about the Activity (MEF) of the same compound?
A: inactive

Q: And the Activity (Mus musculus)?
A: Active

Q: And the Cmax [12]?
A: 561 ng/mL

Q: And the half-life [13]?
A: 2.66 h

Q: And the clearance [14]?
A: 17 mL/min/kg

Q: What about the MRT last at 36 h [15] of the same compound?
A: 9.59 h

Q: And the selectivity ratio [16]?
A: 40

Q: And the “Ratio IC50” value [17]?
A: 50

From ChEMBL document CHEMBL4819003, “Optimization of novel oxidative DIMs as Nur77 modulators of the Nur77-Bcl-2 apoptotic pathway” (Eur J Med Chem, 2021)
